Active and inactive are the calls of the source. The calls are words filed in the database; no cut-off is given here.
Key:
[1] = target: T1, Cytochrome P450 2D6 (Homo sapiens, UniProt P10635); assay: Drug metabolism assessed as intrinsic clearance for human recombinant CYP2D6-mediated compound formation per nmol protein treated with AM2201 at 10 uM after 90 mins; type: ADME; conditions: recombinant enzyme, 1.5 h
[2] = tested on: Liver microsome; assay: Drug metabolism in human liver microsomes assessed as intrinsic clearance per mg protein treated with JWH-018; type: ADME
[3] = target: T2, Cytochrome P450 1A2 (Homo sapiens, UniProt P05177); assay: Drug metabolism assessed as intrinsic clearance for human recombinant CYP1A2-mediated compound formation per nmol protein treated with JWH-018 at 10 uM after 90 mins; type: ADME; conditions: recombinant enzyme, 1.5 h
T2 sequence (P05177 whole entry): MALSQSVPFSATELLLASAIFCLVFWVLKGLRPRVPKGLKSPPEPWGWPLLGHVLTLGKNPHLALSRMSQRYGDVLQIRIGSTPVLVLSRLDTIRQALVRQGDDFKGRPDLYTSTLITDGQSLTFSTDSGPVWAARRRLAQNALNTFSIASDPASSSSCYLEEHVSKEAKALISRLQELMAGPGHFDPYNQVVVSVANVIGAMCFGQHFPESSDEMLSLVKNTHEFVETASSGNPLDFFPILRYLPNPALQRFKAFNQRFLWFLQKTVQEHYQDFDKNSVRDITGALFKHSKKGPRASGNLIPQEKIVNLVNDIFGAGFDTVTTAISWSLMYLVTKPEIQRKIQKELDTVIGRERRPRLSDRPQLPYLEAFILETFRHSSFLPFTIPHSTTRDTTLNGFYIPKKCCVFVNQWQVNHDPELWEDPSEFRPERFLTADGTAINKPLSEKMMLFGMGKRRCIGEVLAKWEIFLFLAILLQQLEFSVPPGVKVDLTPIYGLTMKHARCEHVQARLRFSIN

[4] = Drug level in human urine treated with JWH-018 by LC-MS/MS analysis; type: ADME, tissue-based
Summary of the method: (§1)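 Urine from suspected users (40 μl) incubated with or without β-glucuronidase (1.6 U/μl final) in 0.1 M sodium acetate pH 5.0, 60 min at 37°C with shaking. Analysed by positive-ESI LC-MS/MS against standards matrix-matched in blank pooled human urine, with confirmation by enhanced product ion spectra.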

[5] = target: T3, Cytochrome P450 2C19 (Homo sapiens, UniProt P33261); assay: Drug metabolism assessed as intrinsic clearance for human recombinant CYP2C19-mediated compound formation per nmol protein treated with AM2201 at 10 uM after 90 mins; type: ADME; conditions: recombinant enzyme, 1.5 h
T3 sequence (P33261 whole entry): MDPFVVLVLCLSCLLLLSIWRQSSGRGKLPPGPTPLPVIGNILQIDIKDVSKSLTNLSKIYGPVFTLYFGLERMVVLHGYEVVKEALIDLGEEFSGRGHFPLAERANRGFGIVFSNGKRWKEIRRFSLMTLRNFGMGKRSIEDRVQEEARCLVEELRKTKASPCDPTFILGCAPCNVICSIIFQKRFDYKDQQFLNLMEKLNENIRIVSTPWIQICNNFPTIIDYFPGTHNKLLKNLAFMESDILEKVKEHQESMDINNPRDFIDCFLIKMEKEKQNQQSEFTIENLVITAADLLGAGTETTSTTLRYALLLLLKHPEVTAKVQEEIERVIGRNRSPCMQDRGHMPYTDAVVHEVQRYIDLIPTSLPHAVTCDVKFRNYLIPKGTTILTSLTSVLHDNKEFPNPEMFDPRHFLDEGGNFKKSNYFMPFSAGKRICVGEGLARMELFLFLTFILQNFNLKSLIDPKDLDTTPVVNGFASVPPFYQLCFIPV

[6] = target: T4, Cytochrome P450 2C9 (Homo sapiens, UniProt P11712); assay: Drug metabolism assessed as intrinsic clearance for human recombinant CYP2C9-mediated compound formation per nmol protein treated with AM2201 at 10 uM after 90 mins; type: ADME; conditions: recombinant enzyme, 1.5 h
T4 sequence (P11712 whole entry): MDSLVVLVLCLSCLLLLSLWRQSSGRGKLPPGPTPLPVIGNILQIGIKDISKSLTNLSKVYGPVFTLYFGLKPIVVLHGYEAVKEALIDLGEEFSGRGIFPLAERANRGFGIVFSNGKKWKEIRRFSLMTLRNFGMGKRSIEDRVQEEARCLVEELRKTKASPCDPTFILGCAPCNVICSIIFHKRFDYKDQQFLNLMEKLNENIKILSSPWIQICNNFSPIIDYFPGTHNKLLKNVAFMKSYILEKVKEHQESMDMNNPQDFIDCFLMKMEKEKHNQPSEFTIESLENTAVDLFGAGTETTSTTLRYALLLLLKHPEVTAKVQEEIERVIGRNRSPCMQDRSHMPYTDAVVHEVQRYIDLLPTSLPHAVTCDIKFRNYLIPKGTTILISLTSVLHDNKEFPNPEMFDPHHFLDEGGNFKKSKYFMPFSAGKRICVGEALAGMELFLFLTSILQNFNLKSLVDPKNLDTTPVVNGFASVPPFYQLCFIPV

[7] = target: T2, Cytochrome P450 1A2; assay: Drug metabolism assessed as intrinsic clearance for human recombinant CYP1A2-mediated compound formation per nmol protein treated with AM2201 at 10 uM after 90 mins; type: ADME; conditions: recombinant enzyme, 1.5 h
[8] = tested on: Liver microsome; assay: Drug level in human liver microsomes treated with AM2201 at 10 uM after 20 mins by LC-MS/MS analysis; type: ADME
Summary of the method: (§2)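 Pooled human liver microsomes (75 μg) incubated with 10 μM substrate in 0.1 M KPO4 pH 7.4 with NADPH-regenerating system at 37°C. Reaction stopped with ethanol, centrifuged. Analytes quantified by positive-ESI LC-MS/MS against standards matrix-matched in reaction mixture, with confirmation by SRM-triggered enhanced product ion spectra library matching.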

[9] = target: T3, Cytochrome P450 2C19; assay: Drug metabolism assessed as intrinsic clearance for human recombinant CYP2C19-mediated compound formation per nmol protein treated with JWH-018 at 10 uM after 90 mins; type: ADME; conditions: recombinant enzyme, 1.5 h
[10] = tested on: Liver microsome; assay: Drug metabolism in human liver microsomes assessed as intrinsic clearance per mg protein treated with AM2201; type: ADME
[11] = target: Cannabinoid receptor 1 (Mus musculus, UniProt P47746); assay: Displacement of [3H]CP-55,940 from CB1 receptor in B6SJL mouse brain membrane after 90 mins by liquid scintillation spectrophotometric analysis; type: cell membranes
Sequence of Cannabinoid receptor 1 (P47746 whole entry): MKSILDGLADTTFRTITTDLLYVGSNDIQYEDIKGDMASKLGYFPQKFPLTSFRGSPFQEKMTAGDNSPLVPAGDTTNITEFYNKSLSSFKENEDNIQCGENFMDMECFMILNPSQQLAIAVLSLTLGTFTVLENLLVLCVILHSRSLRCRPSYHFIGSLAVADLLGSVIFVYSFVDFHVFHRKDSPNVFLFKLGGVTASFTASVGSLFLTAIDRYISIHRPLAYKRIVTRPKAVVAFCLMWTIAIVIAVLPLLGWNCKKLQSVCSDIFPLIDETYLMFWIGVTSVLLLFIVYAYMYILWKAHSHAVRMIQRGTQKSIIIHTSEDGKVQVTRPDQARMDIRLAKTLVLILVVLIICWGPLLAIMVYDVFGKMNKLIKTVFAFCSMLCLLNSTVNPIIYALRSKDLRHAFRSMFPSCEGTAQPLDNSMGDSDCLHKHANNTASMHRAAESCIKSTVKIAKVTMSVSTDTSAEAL
Summary of the method: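 B6SJL mouse brain membranes (50 μg) with 0.2 nM [3H]CP-55,940 and competitor at 0.1 nM–10 μM. Buffer 5 mM MgCl2, 50 mM Tris, 0.05% BSA; 90 min at room temperature, triplicate. Nonspecific binding set with 10 μM WIN-55,212-2. Filtered on GF/B, washed with Tris/BSA, counted by scintillation. Specific binding given as % of vehicle.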

[12] = target: T1, Cytochrome P450 2D6; assay: Drug metabolism assessed as intrinsic clearance for human recombinant CYP2D6-mediated compound formation per nmol protein treated with JWH-018 at 10 uM after 90 mins; type: ADME; conditions: recombinant enzyme, 1.5 h
[13] = target: Cannabinoid receptor 1 (Mus musculus) (UniProt P47746); assay: Activation of CB1 receptor in B6SJL mouse brain membrane assessed as [35S]-GTPgammaS binding at 10 uM after 30 mins by liquid scintillation spectrophotometric analysis; type: functional, cell membranes
Sequence of Cannabinoid receptor 1 (Mus musculus) (P47746 whole entry): as above
Summary of the method: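 Mouse brain membrane homogenate (25 μg; whole B6SJL brains, pooled, Dounce-homogenised, spun 40,000g three times). Incubated with […], 0.1 nM [35S]GTPγS in 20 mM HEPES, 10 mM MgCl2, 100 mM NaCl, 20 U/l adenosine deaminase, 0.05% BSA, 30 min at 30°C, triplicate. Nonspecific binding with 10 μM unlabelled GTPγS. Stopped by GF/B filtration; filters counted by scintillation.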

[14] = target: T4, Cytochrome P450 2C9; assay: Drug metabolism assessed as intrinsic clearance for human recombinant CYP2C9-mediated compound formation per nmol protein treated with JWH-018 at 10 uM after 90 mins; type: ADME; conditions: recombinant enzyme, 1.5 h
[15] = target: T5, Cytochrome P450 2E1 (Homo sapiens, UniProt P05181); assay: Drug metabolism assessed as human recombinant CYP2E1-mediated (1-(5-hydroxypentyl)-1H-indol-3-yl)(naphthalen-1-yl)methanone formation at 10 uM after 90 mins by LC-MS/MS analysis; type: ADME; conditions: recombinant enzyme, 1.5 h
T5 sequence (P05181 whole entry): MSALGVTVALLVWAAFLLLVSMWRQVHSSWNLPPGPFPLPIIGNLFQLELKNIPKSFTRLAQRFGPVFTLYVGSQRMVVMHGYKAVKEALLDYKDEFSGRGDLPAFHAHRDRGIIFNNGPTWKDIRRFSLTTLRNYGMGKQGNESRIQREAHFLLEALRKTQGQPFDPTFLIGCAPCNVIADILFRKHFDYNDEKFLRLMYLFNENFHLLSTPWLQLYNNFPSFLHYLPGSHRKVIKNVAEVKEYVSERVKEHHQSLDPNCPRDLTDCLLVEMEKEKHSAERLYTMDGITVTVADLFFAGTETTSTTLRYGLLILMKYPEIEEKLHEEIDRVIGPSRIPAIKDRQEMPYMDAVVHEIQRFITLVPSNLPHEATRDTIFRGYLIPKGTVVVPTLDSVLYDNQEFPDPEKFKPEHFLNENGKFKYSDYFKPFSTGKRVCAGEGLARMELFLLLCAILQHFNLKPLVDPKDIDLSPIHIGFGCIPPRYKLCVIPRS
Summary of the method: (§3)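 Recombinant human CYP2E1 or CYP3A4 (2 pmol) incubated with substrate at 10 μM final, dried from ethanol. Buffer 0.1 M KPO4 pH 7.4 with NADPH-regenerating system, which starts the reaction. 90 min at 37°C, triplicate, with no-substrate, no-protein and no-NADPH controls. Stopped with ethanol, centrifuged, and metabolites quantified by LC-MS/MS.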

[16] = target: T6, Cytochrome P450 3A4 (Homo sapiens, UniProt P08684); assay: Drug metabolism assessed as human recombinant CYP3A4-mediated (1-(5-hydroxypentyl)-1H-indol-3-yl)(naphthalen-1-yl)methanone formation at 10 uM after 90 mins by LC-MS/MS analysis; type: ADME; conditions: recombinant enzyme, 1.5 h; summary of the method: as §3
T6 sequence (P08684 whole entry): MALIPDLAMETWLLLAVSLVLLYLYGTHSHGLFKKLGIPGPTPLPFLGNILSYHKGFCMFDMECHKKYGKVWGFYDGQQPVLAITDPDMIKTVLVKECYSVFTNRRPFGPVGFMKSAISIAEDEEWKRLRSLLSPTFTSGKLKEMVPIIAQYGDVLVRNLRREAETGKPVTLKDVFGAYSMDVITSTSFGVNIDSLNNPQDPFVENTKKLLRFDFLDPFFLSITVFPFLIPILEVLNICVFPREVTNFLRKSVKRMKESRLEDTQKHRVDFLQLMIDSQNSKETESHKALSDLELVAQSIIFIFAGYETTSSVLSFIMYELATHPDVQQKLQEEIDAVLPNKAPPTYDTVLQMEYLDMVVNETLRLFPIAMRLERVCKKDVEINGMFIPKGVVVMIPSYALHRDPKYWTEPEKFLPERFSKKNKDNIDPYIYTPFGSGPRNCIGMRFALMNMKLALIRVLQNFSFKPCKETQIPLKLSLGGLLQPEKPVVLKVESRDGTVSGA

[17] = target: T5, Cytochrome P450 2E1; assay: Drug metabolism assessed as human recombinant CYP2E1-mediated (1-(5-fluoro-4-hydroxypentyl)-1H-indol-3-yl)(naphthalen-1-yl)methanone formation at 10 uM after 90 mins by LC-MS/MS analysis; type: ADME; conditions: recombinant enzyme, 1.5 h; summary of the method: as §3
[18] = target: Cannabinoid receptor 1 (Mus musculus) (UniProt P47746); assay: Activation of CB1 receptor in B6SJL mouse brain membrane assessed as [35S]-GTPgammaS binding at 10 uM after 30 mins by liquid scintillation spectrophotometric analysis in presence of O-2050; type: functional, cell membranes
[19] = target: T6, Cytochrome P450 3A4; assay: Drug metabolism assessed as human recombinant CYP3A4-mediated (1-(5-fluoro-4-hydroxypentyl)-1H-indol-3-yl)(naphthalen-1-yl)methanone formation at 10 uM after 90 mins by LC-MS/MS analysis; type: ADME; conditions: recombinant enzyme, 1.5 h; summary of the method: as §3
[20] = Drug metabolism in human urine assessed as 5-(3-(1-naphthoyl)-1H-indol-1-yl)pentanoic acid formation by LC-MS/MS analysis; type: ADME, tissue-based; summary of the method: as §1
[21] = target: T5, Cytochrome P450 2E1; assay: Drug metabolism assessed as human recombinant CYP2E1-mediated 5-(3-(1-naphthoyl)-1H-indol-1-yl)pentanoic acid formation at 10 uM after 90 mins by LC-MS/MS analysis; type: ADME; conditions: recombinant enzyme, 1.5 h; summary of the method: as §3
[22] = target: T6, Cytochrome P450 3A4; assay: Drug metabolism assessed as human recombinant CYP3A4-mediated 5-(3-(1-naphthoyl)-1H-indol-1-yl)pentanoic acid formation at 10 uM after 90 mins by LC-MS/MS analysis; type: ADME; conditions: recombinant enzyme, 1.5 h; summary of the method: as §3
[23] = Drug metabolism in human urine assessed as (1-(5-hydroxypentyl)-1H-indol-3-yl)(naphthalen-1-yl)methanone formation by LC-MS/MS analysis; type: ADME, tissue-based; summary of the method: as §1
[24] = Drug metabolism in human urine assessed as (1-(5-fluoro-4-hydroxypentyl)-1H-indol-3-yl)(naphthalen-1-yl)methanone formation by LC-MS/MS analysis; type: ADME, tissue-based; summary of the method: as §1
[25] = Drug metabolism in human urine assessed as (1-(4-hydroxypentyl)-1H-indol-3-yl)(naphthalen-1-yl)methanone formation by LC-MS/MS analysis; type: ADME, tissue-based; summary of the method: as §1
[26] = target: T6, Cytochrome P450 3A4; assay: Drug metabolism assessed as human recombinant CYP3A4-mediated (1-(4-hydroxypentyl)-1H-indol-3-yl)(naphthalen-1-yl)methanone formation at 10 uM after 90 mins by LC-MS/MS analysis; type: ADME; conditions: recombinant enzyme, 1.5 h; summary of the method: as §3
[27] = tested on: Liver microsome; assay: Drug metabolism in human liver microsomes assessed as (6-hydroxy-1-pentyl-1H-indol-3-yl)(naphthalen-1-yl)methanone formation at 10 uM after 20 mins by LC-MS/MS analysis; type: ADME; summary of the method: as §2
[28] = tested on: Liver microsome; assay: Drug metabolism in human liver microsomes assessed as (7-hydroxy-1-pentyl-1H-indol-3-yl)(naphthalen-1-yl)methanone formation at 10 uM after 20 mins by LC-MS/MS analysis; type: ADME; summary of the method: as §2
[29] = target: T5, Cytochrome P450 2E1; assay: Drug metabolism assessed as human recombinant CYP2E1-mediated (1-(4-hydroxypentyl)-1H-indol-3-yl)(naphthalen-1-yl)methanone formation at 10 uM after 90 mins by LC-MS/MS analysis; type: ADME; conditions: recombinant enzyme, 1.5 h; summary of the method: as §3
[30] = tested on: Liver microsome; assay: Drug metabolism in human liver microsomes assessed as (5-hydroxy-1-pentyl-1H-indol-3-yl)(naphthalen-1-yl)methanone formation at 10 uM after 20 mins by LC-MS/MS analysis; type: ADME; summary of the method: as §2
[31] = target: Cytochrome b5 (Homo sapiens, UniProt P00167); assay: Drug metabolism assessed as cytochrome b5 (unknown origin)-mediated (5-hydroxy-1-pentyl-1H-indol-3-yl)(naphthalen-1-yl)methanone formation at 10 uM after 90 mins by LC-MS/MS analysis in presence of oxidoreductase; type: ADME; conditions: 1.5 h
Sequence of Cytochrome b5 (P00167 whole entry): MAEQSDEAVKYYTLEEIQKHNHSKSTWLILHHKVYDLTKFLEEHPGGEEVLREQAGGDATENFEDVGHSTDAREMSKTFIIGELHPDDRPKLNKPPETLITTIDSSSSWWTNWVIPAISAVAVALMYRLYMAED

[32] = tested on: Liver microsome; assay: Drug level in human liver microsomes treated with JWH-018 at 10 uM after 20 mins by LC-MS/MS analysis; type: ADME; summary of the method: as §2

T1 sequence (P10635 whole entry): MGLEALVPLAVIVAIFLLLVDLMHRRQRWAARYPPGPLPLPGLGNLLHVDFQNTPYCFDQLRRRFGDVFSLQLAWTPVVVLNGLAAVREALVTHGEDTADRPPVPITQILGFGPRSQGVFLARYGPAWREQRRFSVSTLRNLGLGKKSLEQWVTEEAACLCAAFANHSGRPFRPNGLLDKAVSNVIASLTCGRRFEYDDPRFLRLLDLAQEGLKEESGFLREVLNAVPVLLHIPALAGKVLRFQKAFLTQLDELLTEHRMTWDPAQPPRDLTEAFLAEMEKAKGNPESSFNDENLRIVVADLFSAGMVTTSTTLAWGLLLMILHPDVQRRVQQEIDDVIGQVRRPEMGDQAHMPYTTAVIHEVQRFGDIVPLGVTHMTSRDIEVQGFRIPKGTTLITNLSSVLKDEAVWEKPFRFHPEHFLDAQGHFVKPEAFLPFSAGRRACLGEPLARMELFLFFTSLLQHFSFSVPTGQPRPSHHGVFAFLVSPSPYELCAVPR

SMILES | CL [1] [µL/min] | CLH [2] [µL/min/mg] | CL [3] [µL/min] | Drug metabolism [4] | CL [5] [µL/min] | CL [6] [µL/min] | CL [7] [µL/min] | Drug metabolism [8] [ng/mL] | CL [9] [µL/min] | CLH [10] [µL/min/g] | Ki [11] [nM] | CL [12] [µL/min] | Activity [13] | CL [14] [µL/min] | Drug metabolism [15] | Drug metabolism [16] | Activity [18] | Drug metabolism [20] | Drug metabolism [21] | Drug metabolism [22] | further results
O=C(O)CCCCn1cc(C(=O)c2cccc3ccccc23)c2ccccc21 | 0.371 | 0 | 23 | metabolite_detected | 28 | 111 | 89 | 4.7 | 0 | 0.6 | > 10000 | 0 | inactive | 0 |  |  |  |  |  |  | 
O=C(c1cccc2ccccc12)c1cn(CCCCCF)c2ccccc12 |  |  |  |  |  |  |  |  |  |  | 0.395 |  | Active |  | metabolite_not_detected | metabolite_not_detected | inactive | metabolite_detected | metabolite_not_detected | metabolite_not_detected | Drug metabolism [17]: metabolite_not_detected; Drug metabolism [19]: metabolite_not_detected; Drug metabolism [23]: metabolite_detected; Drug metabolism [24]: metabolite_detected
CCCCCn1cc(C(=O)c2cccc3ccccc23)c2ccccc21 |  |  |  |  |  |  |  |  |  |  | 1.3 |  | Active |  | metabolite_not_detected | metabolite_not_detected | inactive | metabolite_detected | metabolite_not_detected | metabolite_not_detected | Drug metabolism [25]: metabolite_detected; Drug metabolism [26]: metabolite_not_detected; Drug metabolism [27]: metabolite_detected; Drug metabolism [28]: metabolite_detected; Drug metabolism [29]: metabolite_not_detected; Drug metabolism [30]: metabolite_detected; Drug metabolism [31]: metabolite_detected; Drug metabolism [23]: metabolite_detected
CC(O)CCCn1cc(C(=O)c2cccc3ccccc23)c2ccccc21 (centres undefined) |  | 0.574 | 306 | metabolite_detected |  |  |  |  | 48.7 |  | 15.4 | 13.4 | Active | 375 |  |  | inactive |  |  |  | 
CCCCCn1cc(C(=O)c2cccc3ccccc23)c2cccc(O)c21 |  | 0 |  |  |  |  |  |  |  | 0 |  |  |  |  |  |  |  |  |  |  | Drug metabolism [32]: metabolite_detected
O=C(c1cccc2ccccc12)c1cn(CCCCCO)c2ccccc12 | 3.7 | 0.5 | 157 | metabolite_detected | 32 | 63 | 19 | 8.53 | 6.5 | 0.483 | 35 | 9.3 | Active | 1035 |  |  | inactive |  |  |  | 

From ChEMBL document CHEMBL3526105, “Cytochrome P450-mediated oxidative metabolism of abused synthetic cannabinoids found in K2/Spice: identification of novel cannabinoid receptor ligands” (Drug Metab Dispos, 2012)
